Experimental data taken from ChEMBL document CHEMBL5260824, “9-Deazapurines as Broad-Spectrum Inhibitors of the ABC Transport Proteins P-Glycoprotein, Multidrug Resistance-Associated Protein 1, and Breast Cancer Resistance Protein” (J Med Chem, 2017).

What was measured:
[1] = Inhibition of cell growth in Daunorubicin resistant human A2780 ADR cells expressing P-gp measured for 72 hrs by MTT assay; type: functional
Procedure, shortened: (§1)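 Reversal assay: resistant lines (A2780/ADR, H69AR, MDCK II BCRP) and parental lines seeded as for MTT assay with modulator solutions of 1, 10 and 100 µM added (final 0.1, 1, 10 µM) and daunorubicin (P-gp, MRP1) or SN-38 (BCRP) at final 10 nM–10 µM. 72 h, MTT read-out; GI50 by variable-slope fit. Resistance factor = resistant/sensitive GI50; potentiation factor = GI50 without/with modulator.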

H69AR = test: Inhibition of cell growth in Daunorubicin resistant human NCI-H69AR cells expressing MRP1 measured for 72 hrs by MTT assay; type: functional; procedure, shortened: as §1
[2] = Resistance factor, ratio of GI50 for inhibition of cell growth in daunorubicin resistant human A2780 ADR cells expressing P-gp measured for 72 hrs by MTT assay to GI50 for inhibition of daunorubicin sensitive human A2780 cells measured for 72 hrs by MTT assay
[3] = Inhibition of daunorubicin sensitive human A2780 ADR cells expressing P-gp measured for 72 hrs by MTT assay; type: functional; procedure, shortened: as §1
[4] = Inhibition of daunorubicin sensitive human NCI-H69AR cells expressing MRP1 measured for 72 hrs by MTT assay; type: functional; procedure, shortened: as §1
[5] = Resistance factor, ratio of GI50 for inhibition of cell growth in daunorubicin resistant human NCI-H69AR cells expressing MRP1 to GI50 for inhibition of daunorubicin sensitive human NCI-H69 cells

COc1cccc2c1C(=O)c1c(O)c3c(c(O)c1C2=O)C[C@@](O)(C(C)=O)C[C@@H]3O[C@H]1C[C@H](N)[C@H](O)[C@H](C)O1 [DAUNORUBICIN]
GI50 [1]: 575 nM | GI50 (H69AR): 3.84 µM | RatioGI50 [2]: 54 | GI50 [3]: 10 nM | GI50 [4]: 361 nM | RatioGI50 [5]: 11
